Source: the EternaBench riboswitch data

Test system: MS2 coat protein
Assay: apparent Kd, MS2 coat protein; higher = weaker binding; RNA-MaP array; FMN 200 µM where present
Procedure, shortened: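 Each design was made on Illumina sequencing-chip clusters by stalled E. coli RNA polymerase and titrated with SNAP-549-labelled MS2 coat protein from 0.7 or 1.5 nM, doubling to 3 µM, in the absence and then the presence of constant ligand. The buffer was 100 mM Tris-HCl pH 7.5, 80 mM KCl, 4 mM MgCl2, BSA, DTT, yeast tRNA and Tween-20. The apparent Kd is the median of filtered per-cluster fits of binding curves, with green signal normalised to red-channel RNA signal and control-cluster median Fmax.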

[1] = designed as: ON switch for flavin mononucleotide, no ligand
[2] = ligand present: flavin mononucleotide, designed as: ON switch for flavin mononucleotide
[3] = designed as: OFF switch for flavin mononucleotide, no ligand
[4] = ligand present: flavin mononucleotide, designed as: OFF switch for flavin mononucleotide

Row | Sequence | apparent Kd [1] [nM] | apparent Kd [2] [nM] | apparent Kd [3] [nM] | apparent Kd [4] [nM]
1 | UGCCAUUACAUGAGGAUCACCCAUGUUCGCUAUGCGGGCUCGCAGGAUAUCCUCGCAGAUAAAGAGGAGAAGGGUGAUCCCGAC | 48 | 28.9 |  | 
2 | UGCGGUUGAGGAUAUACGUAGAAAUAGAUUCAUGUAAAACUACAUGAGGAUCACCCAUGUAGAAGGCAAUCGCU |  |  | 25.7 | 217
3 | UGCGUACAAGCAGACAUGAGGAUCACCCAUGUGGUCUCAUGCGAGGAUAUCGGGAAGGAGGAUUCCGAGAAGGUGCGGUGAGCC | 157 | 39.6 |  | 
4 | UGCUACUAGGGAGGAUAUGGGAAGAUACAUGAGGAUCACCCAUGUUUAAGAAUGCCGAGAGGCAACUAGAAGGCCCUAGUACCU | 401 | 22.1 |  | 
5 | UGCUGACGAGGAUAUACAUGAGGAUCACCCAUGUUGGUCAAGCGACGAUAGUCGCAAUGUAGAAGGCGUCAGCU |  |  | 483 | 208
6 | UGCUGGCGAGGAUAUGCUCGGGUUGCUUGUCGCGCGGUUGCACAUGAGGAUCACCCAUGUAGAAGGUGUCUGUG |  |  | 311 | 438
7 | UGGACCGAGCUGUCGGUUGGCUCUUAGGAUAUGACAUGAGGAUCACCCAUGUGGGAUCUAAAUUGUCAGAAGGAGGGUUCUGGG |  |  | 48.3 | 40.3
8 | UGGAGAAAUCAAGGAUAUGCUACCGUUUCGGUAGCAGAAGGUGAUCACAUGAGGAUCACCCAUGUAUGCAUGCGUGAGCGUGCU | 46.4 | 289 |  | 
9 | UGGAUCAAUACAGGAUAUGGUGACGCACAUGAGGAUCACCCAUGUCCGCAGCGUGCUAAGCACGCCCAGAAGGGUAUUAAUUCG | 885 | 90 |  | 
10 | UGGAUGGUAUGAGGAUAUGCGCGCGAAACGUGCGCAGAAGGCAUGUCAAUAGACAUGAGGAUCACCCAUGUAUUAUCCAUCCAA | 140 | 12.5 |  | 
11 | UGGAUGUAGGAGAAGGAGGACUUCAUGAGGAUCACCCAUGUGUUAGGACUUAGGAUAUUUGACGACAUGAGGAUCACCCAUGUG | 63.6 | 58.4 |  | 
12 | UGGGCUUUAGGAUAUGCGUGUUGUAGUCGGCGAUGUGGUUCACAUGAGGAUCACCCAUGUAGAAGGAGGGUUUA |  |  | 139 | 120
13 | UGGUACAUCAUAGGAUAUCGUGUGUAAACAUGAGGAUCACCCAUGUCAUCCGAGAGUAUGUCGACCGAGAAGGGUGAUGUACCU | 45.4 | 72.7 |  | 
14 | UGGUACAUCGGAGGAUAUCAUGUGAAAACAUGAGGAUCACCCAUGUCGAUGGAGACAUCGGAGAUUGAGAAGGCCGAUGUACCU | 1470 | 49.9 |  | 
15 | UGGUACAUGGGAGGAUAUCAUGUACUUACAUGAGGAUCACCCAUGUCGAUGGAGACAUCGGAGAUUGAGAAGGCCCAUGUACCU | 1220 | 42.2 |  | 
16 | UGGUACAUGGGAGGAUAUCAUGUUCUUACAUGAGGAUCACCCAUGUCGAUGGAGACAUCGGAGAUUGAGAAGGCCCAUGUACCU | 1070 | 54.2 |  | 
17 | UGGUACAUGGGAGGAUAUCCUCAACAUGAGGAUCACCCAUGUAAGAAUUAUAAGCCGAAAGGCAUGGAGAAGGCCCAUGUACCU | 71.6 | 15.3 |  | 
18 | UGGUACAUGGGAGGAUAUGGGUUGAUAACAUGAGGAUCACCCAUGUUAAAUAUCCCGAGAGGGAACUAGAAGGCCCAUGUACCU | 643 | 46 |  | 
19 | UGGUACUAGGGAGGAUAUGGGAAGAUACAUGAGGAUCACCCAUGUUUAAGAAAGCCGAGAGGCAACUAGAAGGCCCUAGUACCU | 278 | 13.8 |  | 
20 | UGGUACUAGGGAGGAUAUGGGAAGAUACAUGAGGAUCACCCAUGUUUAAGAAUGCCCAGAGGCAACUAGAAGGCCCUAGUACCU | 66.2 | 16.9 |  | 
21 | UGGUACUAGGGAGGAUAUGGGAAGAUACAUGAGGAUCACCCAUGUUUAAGAAUGCCGAGAAGCAACUAGAAGGCCCUAGUACCU | 332 | 19.5 |  | 
22 | UGGUACUAGGGAGGAUAUGGGAAGAUACAUGAGGAUCACCCAUGUUUAAGAAUGCCGAGAGGCAACAAGAAGGCCCUAGUACCU | 532 | 98.9 |  | 
23 | UGGUACUAGGGAGGAUAUGGGAAGAUACAUGAGGAUCACCCAUGUUUAAGAAUGCCGAGAGGCCACUAGAAGGCCCUAGUACCU | 244 | 12.4 |  | 
